Measured values: ChEMBL document CHEMBL1155884, “Sinulodurins A and B, antiproliferative and anti-invasive diterpenes from the soft coral Sinularia dura” (J Nat Prod, 2008)
Calls of active or inactive are those of the source. The rule behind the calls is not given here.

Key:
Candida albicans = test: Antimicrobial activity against Candida albicans up to 50 ug/mL; format: functional, organism-based
Escherichia coli = test: Antimicrobial activity against Escherichia coli up to 50 ug/mL; format: functional, organism-based
Pseudomonas aeruginosa = test: Antimicrobial activity against Pseudomonas aeruginosa up to 50 ug/mL; format: functional, organism-based
Cryptococcus neoformans = test: Antimicrobial activity against Cryptococcus neoformans up to 50 ug/mL; format: functional, organism-based
[1] = tested on: Mycobacterium intracellulare; test: Antimicrobial activity against Mycobacterium intracellular up to 50 ug/mL; format: functional, organism-based
Aspergillus fumigatus = test: Antimicrobial activity against Aspergillus fumigatus up to 50 ug/mL; format: functional, organism-based
Staphylococcus aureus = test: Antimicrobial activity against methicillin-resistant Staphylococcus aureus up to 50 ug/mL; format: functional, organism-based
Vero = test: Cytotoxicity against african green monkey Vero cells; format: cell-based; details: chlorocebus sabaeus
[2] = Antiproliferative activity against mouse +SA cells assessed as cell viability after 4 days by MTT assay; format: functional, cell-based; details: 96 h
How it was run: (§1)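 Highly malignant +SA mouse mammary epithelial cells kept in serum-free medium with 10 ng/mL EGF and 10 µg/mL insulin as mitogens. Seeded 5 × 10^4 cells/well, 6 wells/group, fed medium with compound at 0.01-1000 µM. Viable cell number determined by MTT colorimetric assay after 4 days in culture, compared against vehicle control.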

+SA cell [3] = test: Antiproliferative activity against mouse +SA cells assessed as cell viability at 30 uM after 4 days by MTT assay; format: functional, cell-based; how it was run: as §1
Homo sapiens [4] = species on record: Homo sapiens; test: Antiinvasive activity against human PC-3M-CT+ cells at 25 uM after 48 hrs by spheroid disaggregation assay; format: functional, cell-based
How it was run: (§2)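 Spheroids formed from 5 × 10^4 cells/mL in serum-free RPMI 1640 rocked in low-attachment wells at 37 °C for 2 days (150-300 µm, ~4 × 10^4 cells each). Single spheroid placed on ECM-coated well in serum-free medium, t=0 set 1 h after plating. Photographed at t=0, cultured 48 h at 37 °C, fixed, Diff-Quik stained. Migration diameter measured by micrometer minus initial diameter; given as average percent increase in surface area.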

Homo sapiens [5] = species on record: Homo sapiens; test: Antiinvasive activity against human PC-3M-CT+ cells at 50 uM after 48 hrs by spheroid disaggregation assay; format: functional, cell-based; how it was run: as §2
Homo sapiens [6] = species on record: Homo sapiens; test: Antiinvasive activity against human PC-3M-CT+ cells at 100 uM after 48 hrs by spheroid disaggregation assay; format: functional, cell-based; how it was run: as §2
Homo sapiens [7] = species on record: Homo sapiens; test: Antiinvasive activity against human PC-3M-CT+ cells at 200 uM after 48 hrs by spheroid disaggregation assay; format: functional, cell-based; how it was run: as §2
+SA cell [8] = test: Antiproliferative activity against mouse +SA cells assessed as cell viability at 20 uM after 4 days by MTT assay; format: functional, cell-based; how it was run: as §1

Row | Compound | Activity (Candida albicans) | Activity (Escherichia coli) | Activity (Pseudomonas aeruginosa) | Activity (Cryptococcus neoformans) | Activity [1] | Activity (Aspergillus fumigatus) | Activity (Staphylococcus aureus) | Activity (Vero) | IC50 [2] [µM] | Activity (+SA cell [3]) | Activity (Homo sapiens [4]) | Activity (Homo sapiens [5]) | Activity (Homo sapiens [6]) | Activity (Homo sapiens [7]) | Activity (+SA cell [8])
1 | C=C1C=C2[C@@H](C[C@@H]1O)[C@@H](C)CC[C@@H]2[C@@H](C)CCC=C(C)C | inactive | inactive | inactive | inactive | inactive | inactive | inactive | Not Active | – | – | – | – | – | – | –
2 | C=C1C=C2[C@H](CC1)[C@@H](C)CC[C@@H]2[C@@H](C)CCC=C(C)C | inactive | inactive | inactive | inactive | inactive | inactive | inactive | Not Active | – | – | – | – | – | – | –
3 | CC(C)=CCC/C(C)=C/CC/C(C)=C/CC[C@]1(C)CCc2cc(O)cc(C)c2O1 [DELTA-TOCOTRIENOL] | – | – | – | – | – | – | – | – | 7 | – | – | – | – | – | –
4 | C=C1C=C2[C@@H](CC1)[C@H](C)[C@H](OC(C)=O)C[C@H]2[C@H](C)C(OC(C)=O)C(=O)C=C(C)C (stereo partly drawn) [SINULODURIN A] | inactive | inactive | inactive | inactive | inactive | inactive | inactive | Not Active | – | Active | Active | Active | Active | Active | –
5 | C=C1C=C2[C@@H](CC1)[C@H](C)CC[C@H]2[C@H](C)C(OC(C)=O)C(=O)C=C(C)C (stereo partly drawn) [SINULODURIN B] | inactive | inactive | inactive | inactive | inactive | inactive | inactive | Not Active | – | – | Active | Active | Active | Active | Active
